Results: ChEMBL document CHEMBL2150952 (J Med Chem, 2011)
Blank lines part the entries; values can stand above or below the molecule they belong to. Activity calls are given as the source filed them. No cut-off for these calls is given here.

Tests used:
[1] = target: T1, Acyl-CoA desaturase 1 (Rattus norvegicus, UniProt P07308); experiment: Inhibition of SCD-1 activity in Sprague-Dawley rat Hepatocytes expressing organic anion transporting polypeptides assessed as reduction in [I-14C] […] desaturation by scintillation counting; assay type: cell-based, Hepatocyte
T1 sequence (P07308 whole entry): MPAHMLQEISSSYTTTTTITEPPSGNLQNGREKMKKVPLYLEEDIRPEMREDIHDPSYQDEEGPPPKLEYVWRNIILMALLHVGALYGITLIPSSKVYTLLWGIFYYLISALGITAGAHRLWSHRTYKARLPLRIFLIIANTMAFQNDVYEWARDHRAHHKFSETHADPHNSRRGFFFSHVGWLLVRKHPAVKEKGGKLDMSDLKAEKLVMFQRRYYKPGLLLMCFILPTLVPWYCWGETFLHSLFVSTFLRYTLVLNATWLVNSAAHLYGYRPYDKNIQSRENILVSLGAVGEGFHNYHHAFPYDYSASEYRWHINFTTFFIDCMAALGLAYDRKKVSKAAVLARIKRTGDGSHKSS
In short: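 Rat hepatocytes (4 × 10^6 cells/mL) were preincubated with compound for 15 min at 37 °C/5% CO2. 14C-stearic acid (final 0.5 μCi/mL) was then added for 1 h with shaking. Cells were washed, hydrolyzed in 2N NaOH at 75 °C for 1 h, acidified and extracted. Radiolabeled oleic and stearic acids were quantified by HPLC with flow scintillation detection. Mean of at least n = 3.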

[2] = target: T1, Acyl-CoA desaturase 1; experiment: Inhibition of SCD-1 activity in Sprague-Dawley rat microsome assessed as reduction in [I-14C] stearoyl CoA desaturation by scintillation counting; assay type: microsomes
[3] = test system: Liver; experiment: Ratio drug uptake in liver to harderian gland of C57BL6 mouse at 10 mg/kg, po measured 6 hrs post dose; assay type: ADME, organism-based; set-up: dose 10 mg/kg, route oral; conditions: in vivo
In short: (§1)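 Single oral dose of 10 mg/kg in 0.5% methylcellulose to fed C57BL6 mice (n = 2). Animals sacrificed 6 h post dose. Plasma, liver, skin and Harderian gland collected. Tissues homogenized in MeCN/water with internal standard and drug quantified by LC-MS against a standard curve made in blank plasma. Concentration ratio calculated.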

[4] = target: T2, Stearoyl-CoA desaturase (Homo sapiens, UniProt O00767); experiment: Inhibition of SCD-1 activity in organic anion transporting polypeptides-deficient human HepG2 cells assessed as reduction in [I-14C] stearoyl CoA desaturation by scintillation counting; assay type: cell-based
T2 sequence (O00767 whole entry): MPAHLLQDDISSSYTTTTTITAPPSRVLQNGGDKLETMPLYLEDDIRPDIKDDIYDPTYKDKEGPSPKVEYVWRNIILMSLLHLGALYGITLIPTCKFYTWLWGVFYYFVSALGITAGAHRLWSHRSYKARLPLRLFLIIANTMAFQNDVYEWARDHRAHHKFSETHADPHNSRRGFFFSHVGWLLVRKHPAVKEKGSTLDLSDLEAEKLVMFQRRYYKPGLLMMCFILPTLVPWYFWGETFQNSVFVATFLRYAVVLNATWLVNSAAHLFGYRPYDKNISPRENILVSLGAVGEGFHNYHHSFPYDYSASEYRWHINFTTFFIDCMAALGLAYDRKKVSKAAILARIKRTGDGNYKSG

[5] = test system: HepG2; experiment: Ratio IC50 for SCD-1 activity in organic anion transporting polypeptides-deficient human HepG2 cells to IC50 for SCD-1 activity in Sprague-Dawley rat Hepatocytes expressing organic anion transporting polypeptides; assay type: cell-based
In short: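 Cellular SCD IC50s measured in human HepG2 cells (lacking active OATPs) and in rat hepatocytes (active OATPs). Hepatocytes preincubated with compound for 15 min at 37 °C, then given 14C-stearic acid (final 0.5 μCi/ml) for 1 h with shaking. Lipids hydrolysed in 2N NaOH at 75 °C, acidified and extracted. Radiolabelled oleic and stearic acid resolved by HPLC with flow scintillation detection. Mean of at least n = 3. HepG2 IC50 divided by hepatocyte IC50.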

[6] = Ratio drug uptake in liver to plasma of C57BL6 mouse at 10 mg/kg, po measured 6 hrs post dose; assay type: ADME, organism-based; set-up: dose 10 mg/kg, route oral; conditions: liver and plasma; in short: as §1
[7] = Cmax in plasma of fasted C57BL6 mouse at 2 mg/kg, iv and 10 mg/kg, po by LC-MS-MS analysis; assay type: ADME, organism-based
In short: (§2)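 Fasted male C57BL6 mice received 2 mg/kg IV and 10 mg/kg PO. For the reference compound, IV was given as a solution in 60% PEG-200 and PO as a suspension in 1% methocel. Plasma levels were measured by LC-MS/MS. Values are the mean of n = 3 animals.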

[8] = test system: Mus musculus; experiment: Antidiabetic activity in diet-induced obese C57BL6 mouse assessed as reduction in body weight gain at 1 mg/kg, po QD; assay type: functional; set-up: scale not given: the % may be the effect or the level left
In short: (§3)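 Male C57/Bl6 mice were fed a high fat diet for at least 18 weeks from 6 weeks of age, then given vehicle (1% methocel, bid) for 7 days and randomized by body weight. Oral dosing (qd or bid) ran for 28 days, with n = 8–10/group. Body weight, food intake and skin/eye scores were recorded twice weekly.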

[9] = test system: Mus musculus; experiment: Toxicity in diet-induced obese C57BL6 mouse assessed as adverse effect in skin at 1 to 5 mg/kg, po QD; assay type: organism-based; set-up: dose 1-5 mg/kg, route oral; conditions: in vivo
[10] = test system: Mus musculus; experiment: Inhibition of SCD activity in skin of diet-induced obese C57BL6 mouse assessed as reduction in desaturation induces at 5 mg/kg, po QD; assay type: functional
[11] = test system: Mus musculus; experiment: Antidiabetic activity in diet-induced obese C57BL6 mouse assessed as reduction in body weight gain at 5 mg/kg, po QD; assay type: functional; set-up: scale not given: the % may be the effect or the level left; in short: as §3
[12] = test system: Mus musculus; experiment: Antidiabetic activity in po dosed diet-induced obese C57BL6 mouse assessed as reduction in body weight gain; assay type: functional, organism-based; in short: as §3
[13] = test system: Mus musculus; experiment: Inhibition of SCD activity in liver of diet-induced obese C57BL6 mouse assessed as reduction in desaturation induces at 30 mg/kg, po BID; assay type: functional, organism-based; set-up: dose 30 mg/kg
[14] = Drug level in harderian gland of diet-induced obese C57BL6 mouse at 5 mg/kg, po QD; assay type: ADME, organism-based; set-up: dose 5 mg/kg, route oral; conditions: in vivo, read-out: Drug uptake
In short: (§4)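 eDIO mice were dosed orally for 4 weeks, either 20 mg/kg bid or 5 mg/kg qd. Liver, Harderian gland and skin were taken at trough at study termination, and compound concentration was measured by LC-MS.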

[15] = test system: Mus musculus; experiment: Antidiabetic activity in diet-induced obese C57BL6 mouse assessed as reduction in glucose AUC at 1 to 15 mg/kg, po administered 1 hr before oral glucose administration measured 2 hrs thereafter; assay type: functional; conditions: dose mg/kg 1-15
[16] = Clearance in fasted C57BL6 mouse at 2 mg/kg, iv and 10 mg/kg, po by LC-MS-MS analysis; assay type: ADME, organism-based; conditions: in vivo; in short: as §2
[17] = test system: Mus musculus; experiment: Inhibition of SCD activity in harderian gland of diet-induced obese C57BL6 mouse assessed as reduction in desaturation induces at 5 mg/kg, po QD; assay type: functional
[18] = test system: Mus musculus; experiment: Inhibition of SCD activity in liver of diet-induced obese C57BL6 mouse assessed as reduction in desaturation induces at 5 mg/kg, po QD; assay type: functional
[19] = test system: Mus musculus; experiment: Antidiabetic activity in diet-induced obese C57BL6 mouse assessed as reduction in glucose AUC at 1 to 3 mg/kg, po administered 1 hr before oral glucose administration measured 2 hrs thereafter; assay type: functional; conditions: dose mg/kg 1-3
[20] = test system: Mus musculus; experiment: Antidiabetic activity in diet-induced obese C57BL6 mouse assessed as reduction in glucose AUC at 1 to 10 mg/kg, po administered 1 hr before oral glucose administration measured 2 hrs thereafter; assay type: functional; conditions: dose mg/kg 1-10
[21] = test system: Mus musculus; experiment: Antidiabetic activity in po dosed diet-induced obese fasted C57BL6 mouse assessed as increase in glucose clearance administered 1 hr before glucose challenge measured 12 hrs thereafter by OGTT; assay type: functional; conditions: in the assay text read “2 hrs” for “12 hrs”
In short: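 Male C57/Bl6 mice were kept on a high fat diet for at least 14 weeks from 6 weeks of age, then fasted 16 h. Compound was given orally 1 h before a 2 g/kg oral glucose load.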

[22] = Volume of distribution in fasted C57BL6 mouse at 2 mg/kg, iv and 10 mg/kg, po by LC-MS-MS analysis; assay type: ADME, organism-based; conditions: in vivo
In short: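 Fasted male C57BL6 mice given 2 mg/kg IV and 10 mg/kg PO. Plasma drug levels measured by LC-MS/MS, mean of n = 3 animals, and PK parameters derived from these.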

[23] = test system: Mus musculus; experiment: Toxicity in diet-induced obese C57BL6 mouse assessed as adverse effect in eye at 1 to 5 mg/kg, po QD; assay type: organism-based; set-up: dose 1-5 mg/kg, route oral; conditions: in vivo
[24] = test system: Zone of skin; experiment: Drug level in skin of diet-induced obese C57BL6 mouse at 5 mg/kg, po QD; assay type: ADME, organism-based; set-up: dose 5 mg/kg, route oral; conditions: in vivo, read-out: Drug uptake; in short: as §4
[25] = test system: Liver; experiment: Drug level in liver of diet-induced obese C57BL6 mouse at 5 mg/kg, po QD; assay type: ADME, organism-based; set-up: dose 5 mg/kg, route oral; conditions: in vivo, read-out: Drug uptake; in short: as §4
[26] = test system: Mus musculus; experiment: Toxicity in diet-induced obese C57BL6 mouse assessed as reduction in food intake at 1 to 5 mg/kg, po QD; assay type: organism-based; set-up: dose 1-5 mg/kg, route oral; conditions: in vivo
In short: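 Obese male C57/Bl6 mice after at least 18 weeks of high fat diet and a 7-day vehicle run-in, randomized by body weight. Dosed orally at 1 or 5 mg/kg qd for 28 days (n = 8–10/group). Food consumption monitored twice weekly.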

[27] = AUC in plasma of fasted C57BL6 mouse at 2 mg/kg, iv and 10 mg/kg, po by LC-MS-MS analysis; assay type: ADME, organism-based; in short: as §2

IC50 [1]: 3070 nM
IC50 [2]: 34 nM
Ratio [3]: 26
IC50 [4]: 12600 nM
SMILES: Fc1ccc(Br)c(OC2CCN(c3nnc(-c4nn[nH]n4)s3)CC2)c1
Ratio IC50 [5]: 4

IC50 [1]: 3470 nM
IC50 [2]: 276 nM
Ratio [3]: 330
IC50 [4]: > 50000 nM
Kp at 6 h [6]: 15
SMILES: FC(F)(F)c1ccccc1OC1CCN(c2nnc(-c3nn[nH]n3)s2)CC1
Ratio IC50 [5]: > 14

Cmax [7]: 1.3 µM
IC50 [1]: 157 nM
IC50 [2]: 2 nM
Ratio [3]: 1.5
concentration [14]: 5 µM
IC50 [4]: 21 nM
clearance [16]: 15 mL/min/kg
Kp at 6 h [6]: 14
Vd [22]: 7 L/kg
concentration [24]: 4 µM
concentration [25]: 10 µM
AUC [27]: 19 µM·h
SMILES: Cc1nnc(-c2ccc(N3CCC(Oc4ccccc4C(F)(F)F)CC3)nn2)s1
Activity [8]: 10%
Activity [9]: Toxic
inhibition in vivo at 5 mg/kg [10]: 25%
Activity [11]: 20%
Activity [12]: Dose-dependent effect
inhibition [13]: Active
inhibition (INH) [15]: 75%
inhibition in vivo at 5 mg/kg [17]: 92%
inhibition in vivo at 5 mg/kg [18]: 56%
inhibition (INH) [19]: 55%
inhibition (INH) [20]: 62%
Activity [21]: Dose-dependent effect
ED50 [21]: 3 mg/kg
Activity [23]: Toxic
Ratio IC50 [5]: 0.14
Activity [26]: Non-toxic
